Measurements reported in PubChem BioAssay.
A number with no mark means an inactive call. Records with an inconclusive call do not appear. The source made the active and inactive calls.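 How the source made its calls, unless noted: active means viability at or below 27.92% in each of two runs, the all-compound median minus 4 SD; inconclusive means no clear call, values can overlap the other calls; inactive means the rest.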

Tests used:
[1] = S. cerevisiae growth inhibition in permissive medium (OD615), pilot counter-assay for S. cerevisiae lifespan shortening project, permissive growth control (AID 705;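 active means growth inhibition above 25% in both replicates, a cutoff set 3 SD above the mean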); details: OD615, 24 h, at 10 µM, hits give high values
Procedure, shortened: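 assay system = Saccharomyces cerevisiae strain carrying genetically modified DeaD replicative-lifespan system | technique = absorbance (optical density) at 615 nm | buffer or medium = permissive raffinose/galactose medium | timing = cells pre-grown 4 h, then 24 h compound exposure, 30 °C humidified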

[2] = S. cerevisiae growth inhibition in restrictive medium, OD615, pilot screen, restrictive growth control, yeast lifespan reduction project (AID 706;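 active means growth inhibition above a set limit, 3 SD over mean compound inhibition, in both replicates, cut at about 43% in these data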;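 further: modified DeaD lifespan yeast strain shifted to restrictive glucose medium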); details: OD615, 48 h, at 10 µM, hits give high values
Procedure, shortened: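 System: modified S. cerevisiae. Buffer or medium: CSMM-D glucose medium. Incubation: 4 h pre-growth plus 48 h compound exposure, 30 °C. Detection: absorbance (optical density) measured at 615 nm.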

[3] = doxorubicin toxicity protection in MRP-1 cells – H69AR cells, CellTiter-Glo, duplicate, MRP-1 activator project, pilot screen (AID 807;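 active means viability increase at or above a cutoff of the median across tested compounds plus 3 SD, cut at about 8.5% in these data, passing the limit was not always enough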;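 further: compound pretreatment 18-22 h then 72 h combined with doxorubicin; 0% = doxorubicin alone and 100% = vehicle without doxorubicin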); details: H69AR viability with doxorubicin, CellTiter-Glo luminescence; at 10 µM; hits give high values
[4] = viability of HCT116 without oncogenic beta-catenin – human colon tumor cells, pilot screen (AID 823;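 active means cell viability at or below a set limit in both duplicate runs, the limit being the all-compound median minus 4 SD, cut at about 23% in these data, passing the limit was not always enough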;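 further: 0% = wells killed by 20 µM Hyamine and 100% = untreated DMSO cell wells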); details: HCT116 beta-catenin knockout viability, CellTiter-Glo, 60 h; at 10 µM; hits give low values
[5] = viability of PTEN-null HCT116 cells – cell-based, HCT116 clonal line, CellTiter-Glo, pilot screen (AID 824); details: HCT116 PTEN-deleted viability, 60 h, at 10 µM, hits give low values;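 further: 0% = 20 µM Hyamine control and 100% = vehicle cell control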
[6] = RAM pathway blockade in budding yeast – dse1pr::URA3 reporter, 5-FOA selection, pilot screen (AID 869;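 active means inhibition over a set limit, the all-compound mean plus 3 SD, in both replicate runs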;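 further: 0% = DMSO wells with no growth and 100% = 10 µM 1-NA-PP1 with full growth; RAM network block rescues cells from 5-FOA so hits raise OD615 growth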); details: S. cerevisiae dse1pr::URA3 5-FOA growth, OD615, 2 d; at 10 µM; hits give high values; strain carries analog-sensitive mutant Cbk1 kinase
[7] = RAM signaling pathway blockade in yeast – S. cerevisiae, Pdr1DBD-CYC8 efflux-inhibited sensitized strain, primary screen (AID 1298;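 active means RAM network inhibition above 8.4% in each of two replicates, 3 SD over the compound average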;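 further: 0% = DMSO untreated cells without growth and 100% = 10 µM 1-NA-PP1 full growth; higher means more yeast growth rescued from 5-FOA killing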); details: S. cerevisiae cbk1-as DSE1-URA3 strain, 5-FOA growth OD615, 2 d; at 50 µM; hits give high values

Compound	growth inhibition [1]	growth inhibition [2]	viability increase [3]	viability [4]	viability [5]	inhibition [6]	RAM network inhibition [7]
COc1ccc(NC(=O)C2CCCNC2)cc1OCC(C)C (configuration not stated)	-15.2%	-19.2%	-1.5%	98.4%	97%	1.75%	2.92%
O=C(NCc1ccc2c(c1)OCO2)c1cnc2n(c1=O)CCS2	-2.39%	4.35%	-0.06%	95.9%	98%	1.17%	1.93%
CCC(SCC(=O)OC)C(=O)Nc1nnc(C(C)C)s1 (configuration not stated)	1.46%	8.39%	-1.27%	98.8%	98.1%	2.43%	2.05%
N=c1n(CCOc2ccccc2)c2ccccc2n1CCN1CCOCC1	-1.46%	6.28%	-3.52%	82.5%	85.8%	0.845%	-0.47%
CN(c1nnc(N)s1)C1CCCCC1	1.35%	14%	-1.87%	104%	98.7%	2.38%	3.49%
Cc1ccc(N2Cc3ccccc3OC(C)C2=O)cc1 (configuration not stated)	-1.43%	0.105%	-3.99%	90.3%	91.3%	0.735%	1.16%
CC12CN3CC(C)(CN(C1)C3c1ccc(Br)cc1)C2=O (configuration not stated)	-1.9%	3.54%	-2.12%	95.2%	96.9%	0.265%	0.82%
COc1ccc(S(=O)(=O)n2nc(-c3cc(OC)c(OC)c(OC)c3)cc2N)cc1OC	-12%	12.7%	-3.64%	56.3%	74.8%	0.16%	5.52%
COC(=O)COC(=O)c1ccc(Oc2nc(OC)nc(N(C)C)n2)cc1	-10.3%	-13.7%	0.83%	103%	104%	1.35%	2.76%
Cc1cc(C)c(NC(=O)C(C)(C)C)c(Cl)c1	-6.4%	6.2%	-0.89%	89.8%	86.2%	1.72%	1.23%
Cc1ccnc(N2C(=O)c3ccccc3C2Nc2cccc(C)c2C)c1 (configuration not stated)	-14%	-0.8%	0.92%	92%	87.1%	1.32%	6.56%
O=C(Cn1cc2c(n1)CCCC2)NCCCN1CCCC1	-3.79%	4.09%	0.07%	105%	99.3%	-0.37%	1.62%
c1ccc(C(Cc2nc(-c3cccnc3)no2)c2ccccc2)cc1	-8.42%	-4.57%	0.35%	90.8%	88.2%	1.46%	7.55%
Nc1c(C(=O)Nc2ccc3c(c2)OCCO3)nnn1CCc1ccccc1	-3.04%	3.6%	-5.88%	39.1%	35.4%	1.43%	7.68%
COc1cc(NC(=O)c2cc3ccccc3o2)c(OC)cc1Cl	-7.12%	-6.08%	-4.12%	80.7%	73.6%	3.16%	9.24%
CC(=O)c1cccc(NC(=O)CN(c2ccc(F)cc2)S(C)(=O)=O)c1	-13%	-15.2%	-3.2%	98.2%	98.7%	0.845%	5.96%
O=C(Nc1c(C(=O)N2CCCC2)cnn1-c1ccccc1)c1cccc(F)c1	-7.52%	-1.27%	-0.46%	96.7%	98.9%	0.475%	1.02%
COc1ccc(-n2nnnc2S(=O)(=O)CC(=O)N2CCCCC2)cc1	-2.05%	6.43%	-9.59%	1.47% (active)	2.74% (active)	0.75%	-0.17%

Compound	growth inhibition [1]	growth inhibition [2]	viability increase [3]	viability [4]	viability [5]	inhibition [6]	RAM network inhibition [7]
COc1ccc(C2C(C(=O)NCCN3CCOCC3)c3ccccc3C(=O)N2C)cc1OC (configuration not stated)	-2.92%	-2.97%	-0.98%	91.5%	100%	1.24%	3.26%
CCOC(=O)c1c(NC(=O)c2cc(C3CC3)on2)sc(C(C)=O)c1C	-3.19%	0.635%	-1.49%	104%	93.3%	1.64%	-0.58%
CC(=O)N1CCN(c2ccc(NCc3ccc(F)cc3)cc2)CC1	-7.68%	0.705%	-2.9%	90.1%	83.1%	2.81%	2.34%
O=C(CSc1oc(-c2ccco2)nc1S(=O)(=O)c1ccc(Cl)cc1)NCC1CCCO1 (configuration not stated)	1.39%	2.77%	-1.13%	96.9%	95.1%	-0.09%	1.57%
Cc1onc(-c2ccccc2)c1C(=O)NC(C)C	-11.8%	-8.11%	0.11%	105%	98.8%	0.105%	3.45%
O=C(O)CCn1c(=O)[nH]c2ccccc2c1=O	-6.32%	-15.1%	0.62%	109%	105%	1.34%	0.63%
Cc1cccc(N(C)S(=O)(=O)c2cccc3nsnc23)c1	-12%	-17.9%	-4.32%	92.5%	89%	0.325%	4.78%
CC(C)N1CC(O)=C(c2ccccc2)C1=N	2.25%	-15.7%	-0.1%	96.5%	97.2%	0.86%	4.5%
Cc1ccc(C)n1-n1c(C)nc2scc(-c3cccs3)c2c1=O	-13.1%	1.95%	-3.42%	72.1%	71.6%	0.72%	2.2%
Cc1ccc(C(=O)CC(C(=O)O)c2cn(CCC#N)c3ccccc23)cc1 (configuration not stated)	-4%	3.92%	-1.96%	98.3%	104%	0.735%	3.81%
CC(=O)Nc1cc(-c2nn3c(C)nnc3s2)ccc1C	3.93%	1.4%	-0.1%	98.7%	90.3%	3.41%	3.72%
O=C(C1CCCN(S(=O)(=O)c2cccc3cccnc23)C1)N1CCN(c2ccccc2F)CC1 (configuration not stated)	-5.55%	7.3%	-0.18%	73.2%	76.5%	-0.265%	2.98%
CCOc1cc(/C=N/O)cc(Br)c1OC	-1.28%	-18.2%	-3.13%	106%	97.1%	1.22%	5.14%
CCOCCCNC(=O)c1cc2c(=O)n3cccc(C)c3nc2n1C	-19.1%	-15.2%	-5.27%	19% (active)	24.4% (active)	2.11%	2.32%
O=C(Nc1cnc2ccccc2c1)c1ccncc1	-8.13%	-8.73%	-2.98%	99.7%	87.1%	2.08%	1.19%
CCCCC(CC)CNC(=O)CCS(=O)(=O)c1cccc2nonc12 (configuration not stated)	1.79%	-0.105%	-0.88%	92.2%	91.4%	2.17%	3.63%
O=C(c1cc2ccccn2n1)N1CCCC1	-5.76%	-2.7%	-1.17%	103%	100%	1.79%	6.63%
COc1ccc2oc(C(=O)C3CC3)c(NC(=O)CCCN3C(=O)c4ccccc4C3=O)c2c1	2.6%	6.11%	-3.63%	102%	93.6%	0.995%	3.53%
